From PubChem BioAssay
ADAM10 inh: human ADAM10 inhibitors, primary screen, biochemical, QFRET, HTS | 370,000 tested, 0.62% active | Disintegrin and metalloproteinase domain-containing protein 10 (Homo sapiens), O14672 | recombinant ADAM10, EDANS/DABCYL FRET peptide cleavage, 3 h | inhibition, % at 7 µM;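 active = inhibition above a per-campaign cutoff equal to the mean of compounds falling between control-based bounds plus 3 SD, cut at about 20% in these data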;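 note: 0% = DMSO wells while the 100% control is not disclosed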
proKLK7 act: proKLK7 zymogen activators, primary screen, biochemical, fluorescence intensity; activation, % at 7 µM; AID 652039, 2013; 370,000 tested, 0.9% active; Kallikrein-7 (Homo sapiens), P49862; purified proKLK7, EDANS-DABCYL substrate fluorescence; 100% is mature enzyme control, 0% vehicle;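 active = activation above the mean of all tested compounds plus 3 SD, computed per campaign excluding outliers beyond control limits, cut at about 13% in these data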
Target sequence (P49862 whole entry, looked up): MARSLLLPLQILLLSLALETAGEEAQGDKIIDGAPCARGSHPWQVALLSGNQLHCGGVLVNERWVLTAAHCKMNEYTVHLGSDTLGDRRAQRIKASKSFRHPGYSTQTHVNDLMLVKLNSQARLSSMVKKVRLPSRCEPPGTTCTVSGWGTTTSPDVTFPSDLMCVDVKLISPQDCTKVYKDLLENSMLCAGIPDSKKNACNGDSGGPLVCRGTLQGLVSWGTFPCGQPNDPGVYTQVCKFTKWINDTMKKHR
NR2E3 ag-1: NR2E3 agonists in two-hybrid cells, primary screen, cell-based, luminescence, CHO-S, Gal4-NCOR/VP16-NR2E3; luciferase; inhibition of corepressor binding, % at 3.98 µM; 360,000 tested, 0.35% active;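 active = inhibition above the mean of all tested compounds plus 3 SD, cut at about 70% in these data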;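 note: 0% = DMSO with NR2E3 transfected cells and 100% = cells lacking NR2E3 construct; higher means lower luciferase signal from less NR2E3 corepressor binding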
Target sequence (Q9Y5X4 whole entry, looked up, the tested form may be a part): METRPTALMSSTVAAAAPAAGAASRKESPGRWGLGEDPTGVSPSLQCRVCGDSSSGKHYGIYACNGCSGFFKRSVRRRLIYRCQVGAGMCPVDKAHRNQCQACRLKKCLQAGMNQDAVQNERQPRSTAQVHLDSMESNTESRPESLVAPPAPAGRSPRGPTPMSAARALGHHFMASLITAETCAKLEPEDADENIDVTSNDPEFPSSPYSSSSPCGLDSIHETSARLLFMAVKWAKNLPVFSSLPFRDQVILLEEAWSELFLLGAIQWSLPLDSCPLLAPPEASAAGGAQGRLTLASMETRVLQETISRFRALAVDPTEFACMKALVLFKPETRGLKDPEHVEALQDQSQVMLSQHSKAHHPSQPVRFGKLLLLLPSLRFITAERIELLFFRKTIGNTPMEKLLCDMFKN
JMJD2C inh: inhibitors of GASC-1 histone demethylase, primary screen, biochemical, fluorescence, DELFIA europium; Lysine-specific demethylase 4C (Homo sapiens), Q9H3R0; GST-JMJD2C(1-420) H3K9me3 demethylation; inhibition, % at 2.35 µM; 330,000 tested, 0.069% active;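 active = more than half of a compound's replicate wells show inhibition beyond 50%, single wells judged on their own value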;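 note: signal counts dimethyl H3K9 product captured on neutravidin plate; 0% = median of DMSO wells and 100% = 0.3 times that DMSO median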
NR2E3 ag-2: inhibitors of NR2E3-RetCOR corepressor binding, primary screen, NR2E3 agonist project, biochemical, TR-FRET, GST-NR2E3, biotin-RetCOR. Photoreceptor-specific nuclear receptor (Homo sapiens), Q9Y5X4. 320,000 tested, 0.12% active. inhibition of corepressor binding, % at 4.78 µM. AID 2300, 2010. 1536-well;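 active = percent inhibition above the cutoff of mean plus 3 SD of all tested compounds, set per screening campaign, cut at about 20% in these data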;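 note: 0% = DMSO wells and 100% = biotin wells as full block of FRET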
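Material: NR2E3–RetCOR corepressor complex / Incubation: Compound–protein incubation for 5 h at 4 °C / Dosing: compound at 4.8 µM, single dose / Detection: time-resolved FRET / Benchmarks: high control biotin, low control 0.6% DMSO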
ADAM17 inh: ADAM17 inhibitors, primary screen, biochemical, QFRET. recombinant ADAM17, EDANS/DABCYL FRET peptide cleavage. Disintegrin and metalloproteinase domain-containing protein 17 (Homo sapiens), P78536. 370,000 tested, 0.83% active. inhibition, % at 6.95 µM;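 active = inhibition above the mean of compounds lying between control limits plus 3 SD, set per campaign, cut at about 8.5% in these data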;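 note: 0% = DMSO-only wells as the low control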
NR2E3 ag conf: NR2E3 agonist confirmation in cells, cell-based, luminescence, CHO-S two-hybrid; shares compounds with NR2E3 ag-1; CHO-S mammalian two-hybrid NR2E3-NCOR, luciferase luminescence; inhibition, % at 3.98 µM; 2,300 tested, 51% active;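 active = average inhibition above a cutoff equal to the mean inhibition of all tested compounds plus one SD, cut at about 70% in these data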;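 note: 0% = DMSO in NR2E3 cells and 100% = DMSO in cells lacking NR2E3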
VP16 counter: GAL4-VP16 reporter modulators, confirmation, counter-screen for NR2E3 agonist project, cell-based, luminescence, CHO-S, high throughput; shares compounds with NR2E3 ag-1; CHO-S GAL4-VP16 luciferase reporter; inhibition, % at 3.98 µM; 2,300 tested, 29% active; AID 624379, 2012;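 active = mean inhibition above a cutoff equal to the average over all tested compounds plus one standard deviation, cut at about 70% in these data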;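 note: luciferase from a UAS reporter driven by GAL4-VP16 transactivation; 0% = DMSO with VP16-transfected cells and 100% = DMSO with cells lacking VP16; higher means less reporter light so more repression of VP16 activity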
An asterisk follows results filed as active; i = inactive; · = not tested or not shown. Only some compounds are listed: those with a hit (about 2.5% of all), similar ones and a draw of the others.

SMILES	ADAM10 inh	proKLK7 act	NR2E3 ag-1	JMJD2C inh	NR2E3 ag-2	ADAM17 inh	NR2E3 ag conf	VP16 counter
CCc1nnc(NC(=O)c2ccc(S(=O)(=O)N(CC(C)C)CC(C)C)cc2)o1	-5	-1	103*	·	-1	2	99*	39
Cc1sc2ncnc(NCC(O)c3ccc([N+](=O)[O-])cc3)c2c1C (stereo unspecified)	-6	0	105*	-8	7	3	95*	76*
CCc1c(C)nc2ncnn2c1NCCc1ccc(OC)cc1	-6	0	84*	-7	-1	-5	89*	66
CCOc1ccc(NC(=O)CN(C)C(=O)c2cc([N+](=O)[O-])ccc2N2CCOCC2)cc1OCC	-1	0	-1	-13	-2	-4	·	·
Cc1cnc(NC(=O)C2CC(=O)N(c3cccc(Cl)c3)C2)s1 (stereo unspecified)	6	0	86*	4	4	-1	100*	52
COCCCNC(=O)CCCCCNS(=O)(=O)c1ccc(Br)cc1	-3	-1	15	-13	0	0	·	·
CCOCCCNC(=O)CSCc1nc(-c2ccc(SC)cc2)oc1C	-8	0	81*	1	2	-4	81*	81*
Cc1ccc(NC(=O)C2(NC(=O)c3ccccn3)CCCCC2)cc1Br	4	1	-9	-12	2	2	·	·
O=[N+]([O-])c1ccc(Sc2cccc3cccnc23)c([N+](=O)[O-])c1	1	0	78*	-2	2	-5	12	-24
Cc1ccc(Cl)cc1-c1cc(C(=O)N2CCc3ccccc3C2)[nH]n1	-5	0	5	·	·	-3	·	·
N#Cc1c(-c2cccs2)cc(-c2cccnc2)nc1N	i	-2	-1	2	1	i	·	·
Clc1ccc(-n2ncc3c(N4CCCCCC4)ncnc32)cc1	-8	0	86*	13	10	-2	83*	48
O=C(C1CC1)N1CCc2cc(S(=O)(=O)NCC3COc4ccccc4O3)ccc21 (stereo unspecified)	6	0	56	2	2	3	54	55
O=C(c1cccc(S(=O)(=O)N2CCN(c3ccc(F)cc3)CC2)c1)N1CCCC(C(F)(F)F)C1 (stereo unspecified)	8	1	89*	-1	-4	7	97*	82*
COc1cc(C)cc2oc(=O)c(CC(=O)N3CCN(C(=O)C4COc5ccccc5O4)CC3)c(C)c12 (stereo unspecified)	i	-6	-2	-4	1	-298	·	·
CCOc1ccc(OCCC(=O)Nc2ccc(F)cc2C)cc1	-1	0	50	41	2	-1	15	-25
Cc1ccc(SCC(=O)OCC(=O)N(CC(C)C)c2c(N)n(Cc3ccccc3)c(=O)[nH]c2=O)c(C)c1	1	-1	-15	i	-2	-2	·	·
CC(=O)c1ccc(N2CCN(C(=O)Nc3cccc(F)c3)CC2)cc1	-3	0	-12	2	2	2	·	·
c1ccc(-c2nc(NCc3ccco3)c3ccccc3n2)nc1	2	0	83*	-1	0	-2	11	-2
CCCCCCCCCCCCN1[C@@H](CC(=O)O)c2cc(F)ccc2S1(=O)=O	8	1	95*	-8	0	0	94*	40
COc1ccc(-c2ocnc2C(=O)NCc2nn(-c3ccccc3)nc2C)cc1	-10	-1	56	4	2	-10	87*	72*
CN(CC(=O)Nc1cccc(F)c1)C(=O)c1ccc(N2CCCC2)c([N+](=O)[O-])c1	-3	0	63	4	-4	-2	19	23
CC1CCC(NS(=O)(=O)c2ccc(N3CCCC3=O)cc2)CC1 (stereo unspecified)	-4	0	53	-15	1	-1	31	32
S=c1nc(C2COc3ccccc3O2)[nH][nH]1 (stereo unspecified)	1	0	-64	8	-2	-3	·	·
CC(=O)N1CCN(C(=O)c2ccc(Cl)c(S(=O)(=O)N3CC(C)OC(C)C3)c2)CC1 (stereo unspecified)	-5	0	49	-3	·	-2	0	4
SMILES	ADAM10 inh	proKLK7 act	NR2E3 ag-1	JMJD2C inh	NR2E3 ag-2	ADAM17 inh	NR2E3 ag conf	VP16 counter
CCCCCCCCCCCCN1[C@@H](CC(=O)O)c2cc(C(F)(F)F)ccc2S1(=O)=O	22*	0	53	-60	-3	2	98*	30
COCC1CCN(C(=O)c2cc(COc3ccc4ncccc4c3)on2)CC1	-6	0	68	-13	4	-2	91*	75*
CCOC(=O)c1cccc(NS(=O)(=O)c2cnc[nH]2)c1	-9	0	-19	-9	-4	0	·	·
CCOc1ccc(NS(=O)(=O)c2ccc3c(c2)N(C(C)=O)CCS3)cc1	-1	0	55	1	3	-3	7	13
Cc1ccccc1-c1nnn(Cc2cccc(S(=O)(=O)N3CCOCC3)c2)n1	-1	0	64	13	-1	3	13	31
CCc1ccc(S(=O)(=O)/N=C2\C=C(Nc3ccc(O)cc3)C(=O)c3ccccc32)cc1	·	·	113*	-13	-6	·	100*	100*
O=C(N/N=C(\c1ccccc1)c1cccnc1)c1cc(O)ccc1O	-10	0	·	6	-5	0	·	·
O=[N+]([O-])c1ccc(Sc2cccc[n+]2[O-])c2nonc12	7	2	102*	-9	·	-2	-44	-7
CCCNC(=O)c1cc2c(c(-c3cccc(-c4ccc(F)cc4)c3)n1)[C@@H](CCO)N(S(=O)C(C)(C)C)C2 (stereo partly specified)	9	0	0	·	·	7	·	·
CN(N=Cc1ccc(N(C)C)cc1)C(=O)c1ccccc1N	-10	0	·	·	·	-3	·	·
Cc1cc(=O)oc2cc(OC(=O)c3cncc(Br)c3)ccc12	i	6	4	0	0	i	·	·
COc1ccc(OC)c(-c2csc(NC(=O)Cc3cc(OC)c(OC)c(OC)c3)n2)c1	6	-1	54	0	-2	-1	26	49
CC(=O)N1CCN(c2ccc(Oc3ccc([N+](=O)[O-])c(C(F)(F)F)c3)cc2)CC1	·	·	100*	-3	2	·	96*	81*
